Measurements as given in ChEMBL document CHEMBL1649314, “Experimental murine scedosporiosis: histopathology and azole treatment” (2010).
In brackets after ≈: the same amount, converted by molar mass. Activity calls are given as the source filed them. The rule behind the calls is not given here.

Legend:
[1] = Antifungal activity against Scedosporium aurantiacum IHEM 15458 by broth dilution method; format: functional
[2] = Antifungal activity against Scedosporium aurantiacum CBS 116910 by broth dilution method; format: functional
[3] = system: Scedosporium apiospermum; experiment: Antifungal activity against Scedosporium apiospermum CBS 117407 infected in immunosuppressed OF1 mouse assessed as reduction in kidney fungal burden at 1.5 mg/kg/day, ip administered 24 hrs postinfection for 10 days measured after 20 days; format: functional, organism-based
[4] = Antifungal activity against Scedosporium aurantiacum CBS 116910 infected in immunosuppressed OF1 mouse assessed as prolonged survival of mouse at 1.5 mg/kg/day, ip administered 24 hrs postinfection for 10 days measured after 20 days; format: functional, organism-based
Method in brief: (§1)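 Male OF1 mice immunosuppressed 1 day before infection with cyclophosphamide 200 mg/kg i.p. plus 5-fluorouracil 150 mg/kg i.v. Infection: 1 × 10^4 CFU of PDA-grown conidia in 0.2 ml saline via lateral tail vein. Treatment 1.5 mg/kg/day i.p., started 24 h post-challenge, given for 10 days; 10 mice/group; checked daily to day 20. Kaplan-Meier mean survival, log rank test.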

[5] = system: Scedosporium boydii; experiment: Antifungal activity against Scedosporium boydii FMR 6694 by broth dilution method; format: functional
[6] = system: Scedosporium boydii; experiment: Antifungal activity against Scedosporium boydii FMR 6694 infected in immunosuppressed OF1 mouse assessed as reduction in kidney fungal burden at 1.5 mg/kg/day, ip administered 24 hrs postinfection for 10 days measured after 20 days; format: functional, organism-based
[7] = Antifungal activity against Scedosporium aurantiacum IHEM 15458 infected in immunosuppressed OF1 mouse assessed as prolonged survival of mouse at 1.5 mg/kg/day, ip administered 24 hrs postinfection for 10 days measured after 20 days; format: functional, organism-based; method in brief: as §1
[8] = system: Scedosporium apiospermum; experiment: Antifungal activity against Scedosporium apiospermum IHEM 14464 infected in immunosuppressed OF1 mouse assessed as prolonged survival of mouse at 1.5 mg/kg/day, ip administered 24 hrs postinfection for 10 days measured after 20 days; format: functional, organism-based; method in brief: as §1
[9] = system: Scedosporium aurantiacum; experiment: Antifungal activity against Scedosporium aurantiacum CBS 116910 infected in immunosuppressed OF1 mouse assessed as reduction in kidney fungal burden at 1.5 mg/kg/day, ip administered 24 hrs postinfection for 10 days measured after 20 days; format: functional, organism-based
[10] = system: Scedosporium boydii; experiment: Antifungal activity against Scedosporium boydii FMR 6694 infected in immunosuppressed OF1 mouse assessed as prolonged survival of mouse of mouse at 1.5 mg/kg/day, ip administered 24 hrs postinfection for 10 days measured after 20 days; format: functional, organism-based; method in brief: as §1
[11] = system: Scedosporium apiospermum; experiment: Antifungal activity against Scedosporium apiospermum CBS 117407 infected in immunosuppressed OF1 mouse assessed as prolonged survival of mouse at 1.5 mg/kg/day, ip administered 24 hrs postinfection for 10 days measured after 20 days; format: functional, organism-based; method in brief: as §1
[12] = system: Scedosporium boydii; experiment: Antifungal activity against Scedosporium boydii FMR 8627 infected in immunosuppressed OF1 mouse assessed as reduction in kidney fungal burden at 1.5 mg/kg/day, ip administered 24 hrs postinfection for 10 days measured after 20 days; format: functional, organism-based
[13] = system: Scedosporium boydii; experiment: Antifungal activity against Scedosporium boydii FMR 8627 infected in immunosuppressed OF1 mouse assessed as prolonged survival of mouse at 1.5 mg/kg/day, ip administered 24 hrs postinfection for 10 days measured after 20 days; format: functional, organism-based; method in brief: as §1
[14] = system: Scedosporium boydii; experiment: Antifungal activity against Scedosporium boydii FMR 8627 by broth dilution method; format: functional
[15] = system: Scedosporium apiospermum; experiment: Antifungal activity against Scedosporium apiospermum IHEM 14464 infected in immunosuppressed OF1 mouse assessed as reduction in kidney fungal burden at 1.5 mg/kg/day, ip administered 24 hrs postinfection for 10 days measured after 20 days; format: functional, organism-based
[16] = system: Scedosporium apiospermum; experiment: Antifungal activity against Scedosporium apiospermum IHEM 14464 by broth dilution method; format: functional
[17] = system: Scedosporium aurantiacum; experiment: Antifungal activity against Scedosporium aurantiacum IHEM 15458 infected in immunosuppressed OF1 mouse assessed as reduction in kidney fungal burden at 1.5 mg/kg/day, ip administered 24 hrs postinfection measured on day 4 postinfection
[18] = system: Scedosporium apiospermum; experiment: Antifungal activity against Scedosporium apiospermum CBS 117407 by broth dilution method; format: functional

In the case of `C[C@@H]1[C@H](O)[C@@H](C)/C=C/C=C/C=C/C=C/C=C/C=C/C=C/[C@H](O[C@@H]2O[C@H](C)[C@@H](O)[C@H](N)[C@@H]2O)C[C@@H]2O[C@](O)(C[C@@H](O)C[C@@H](O)[C@H](O)CC[C@@H](O)C[C@@H](O)CC(=O)O[C@H]1C)C[C@H](O)[C@H]2C(=O)O` [AMPHOTERICIN B], the MIC [1] is reported as 32 µg/mL (≈ 34.6 µM), the MIC [2] is reported as 32 µg/mL (≈ 34.6 µM) and the Activity [3] is reported as “inactive”. For the same compound, the Activity [4] was “inactive”, the MIC [5] was 32 µg/mL (≈ 34.6 µM) and the Activity [6] was “inactive”. For the same compound, the Activity [7] was “inactive”, the Activity [8] was “inactive” and the Activity [9] was “inactive”. For the same compound, the Activity [10] was “inactive”, the Activity [11] was “inactive” and the Activity [12] was “inactive”. For the same compound, the Activity [13] was “inactive”, the MIC [14] was 8 µg/mL (≈ 8.66 µM) and the Activity [15] was “inactive”. The MIC [16] was 32 µg/mL (≈ 34.6 µM), the Activity [17] was “inactive” and the MIC [18] was 8 µg/mL (≈ 8.66 µM).
